Results collected from several papers.
Lines come from different studies, so protocols differ.
Medium: plasma

For `CC1(C)CC[C@]2(NC(=O)C(C)(F)F)CC[C@]3(C)[C@H](C(=O)C=C4[C@@]5(C)C=C(C#N)C(=O)C(C)(C)[C@@H]5CC[C@]43C)[C@@H]2C1`, the AUC(0-t) was 1730 ng·h/mL (human; oral, 150 mg, single dose).
`C[C@@H](Oc1ccc(S(C)(=O)=O)cc1C(=O)N1C[C@@H]2C[C@]2(c2cc(C(F)(F)F)on2)C1)C(F)(F)F` gave an AUC(0-t) of 1.61 µM·h (human; oral, 10 mg, single dose, fasted).
With `CC(=O)N(C)[C@H]1CCN(C(=O)c2cnc3c(c2)C[C@](C)(c2ccc(F)cc2)N3)C1` the AUC(0-t) was 3.42 µM·h (male human; oral, 30 mg, multiple doses, once daily).
For `CC(=O)O[C@H]1C(=O)[C@@]2(C)[C@H]([C@H](OC(=O)c3ccccc3)[C@]3(O)C[C@H](OC(=O)[C@H](O)[C@@H](NC(=O)c4ccccc4)c4ccccc4)C(C)=C1C3(C)C)[C@]1(OC(C)=O)CO[C@@H]1C[C@@H]2O`, the AUC(0-t) was 2.1 µM·h (human; intravenous, 60 mg/m²).
With `CC(C)n1c(C2CCNCC2)nc2c([N+](=O)[O-])c(Br)c(Br)cc21` the AUC(0-t) was 152 ng·h/mL (human; oral, 25 mg, patients).
`OC[C@H]1O[C@@H](c2cc(Cc3ccc(C4CC4)cc3)c(Cl)c3c2CCO3)[C@H](O)[C@@H](O)[C@@H]1O` gave an AUC(0-t) of 26.5 ng·h/mL (human; oral, 0.3 mg, single dose, fasted).
For `C=CC(=O)NC1CCN(c2ncc3ncnc(Nc4ccc(Oc5ccc6c(c5)ncn6C)c(C)c4)c3n2)CC1`, the AUC(0-t) was 0.00262 µM·h (male human; intravenous, 100 µg, healthy volunteers).
With `COc1ccc(-c2c(Nc3ccccn3)[nH]c3c(C4=CCCCC4)c(-c4ccccc4)nn3c2=O)cc1` the AUC(0-t) was 33400 ng·h/mL (human; oral, 50 mg once daily, multiple doses, steady state, patients).
With `COc1ccc2c(c1)CN(C(=O)CCN1CCC(Cc3ccccc3)CC1)CC[S@@+]2[O-]` the AUC(0-t) was 241 ng·h/mL (male human; intravenous, 0.05 mg/kg, healthy volunteers).
